From ChEMBL document CHEMBL1122723, “Potential antitumor agents: synthesis and biological properties of aliphatic amino acid 9-hydroxyellipticinium derivatives” (1984) come the findings set out here.

The test system of one test is Nucleic Acid. Kind of test: Apparent binding constant (Kapp) for calf thymus DNA was measured by competition with ethidium bromide. In kind it is nucleic-acid assay. The settings on record: Bos taurus. The method, boiled down:
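Calf thymus DNA binding measured by ethidium bromide competition in 0.2 M Tris-HCl buffer, pH 7.40. Apparent binding constants were derived from Scatchard plots.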

Test [1] has as its system Mus musculus. Kind of test: Percent Increase in life span (ILS) over controls (10e5 L1210 leukemia cells) at LD0/2 by ip administration of the drug into mouse (single injection 2 hr after cell grafting). In kind it is functional. The essentials: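 DBA/2 mice were inoculated with 10⁵ L1210 cells and then given one intraperitoneal dose at LD0/2, the LD0 being the highest nonlethal single ip dose. Life span was compared with untreated controls as ILS = (T − C)/C × 100. ILS > 25% was counted as a significant antitumor effect.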

In another test the test system is Escherichia coli. Description: Compound was evaluated for the effective dose, as compared to controls against Escherichia coli BL 101. Type of test: functional. The following applies: read-out: ED50 (the source's name). The method, boiled down:
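Bacteriostatic test on E. coli BL 101, a quaternary-ammonium-sensitive strain, and on Salmonella typhimurium TA 98. Inocula from master plates were grown overnight at 37 °C and diluted 1000-fold in the same medium. Cultures were shaken at 37 °C, with drugs added after 2 h of growth at graded concentrations. Growth was followed by turbidity at 650 nm. ED50 is the dose halving growth rate versus controls, from a regression of % inhibition on log dose.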

Test [2] relates to Mus musculus. Description: Compound tested in vivo for highest […] administered intraperitoneally that reduces the L1210 leukemia cell growth. In kind it is functional. The essentials: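 Highest nonlethal dose (LD0) found for each compound after one intraperitoneal injection into DBA/2 mice.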
A further test has as its system L1210. Kind of test: Dose that reduces the L1210 leukemia cell growth in vitro by 50% after 48 hr as compared to controls. Type of test: functional. The following applies: Mus musculus, L1210, 48 h; read-out: ID50 (the source's name). The method, boiled down: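 L1210 leukemia cells were grown in vitro with graded drug doses for 48 h. ID50 is the dose that reduces cell growth by 50% versus controls, read from a regression line of % growth inhibition against log dose. 50% inhibition corresponds to a twofold increase in generation time.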

Another test has as its system Salmonella typhimurium. Kind of test: Compound was evaluated for the effective dose, as compared to controls against Salmonella typhimurium TA98. The following applies: read-out: ED50 (the source's name).

For the compound `Cc1c2cc[n+](C)cc2c(C)c2c1[nH]c1ccc(O)c(/N=C/C(=O)O)c12`, the K app in the test with Nucleic Acid worked out at 80000 M⁻¹. The compound further registered an ILS in the test on Mus musculus [1] of 0. The EC50 in the test with Escherichia coli was 3150 nM; with Salmonella typhimurium, 100000 nM. This compound registered an LD0 in the test with Mus musculus [2] of 20 mg/kg. Further, the IC50 in the test on L1210 worked out at 540 nM.

On to `C/C(=N\c1c(O)ccc2[nH]c3c(C)c4cc[n+](C)cc4c(C)c3c12)C(=O)O`, for which the K app in the test on Nucleic Acid turned out to be 470000 M⁻¹. In addition, the ILS in the test with Mus musculus [1] is 23. Further, the EC50 in the test with Escherichia coli amounted to 1950 nM; in the test on Salmonella typhimurium, 50300 nM. For the same compound, in the test with Mus musculus [2], the LD0 was determined as 20 mg/kg. In the test with L1210, the IC50 worked out at 200 nM.

As for `Cc1c2cc[n+](C)cc2c(C)c2c1[nH]c1ccc(O)c(/N=C(/C(=O)O)C(C)C)c12`, in the test on Nucleic Acid, the K app was 210000 M⁻¹. For the same compound, the ILS in the test on Mus musculus [1] was 31.5. The EC50 in the test on Escherichia coli is 180 nM; in the test with Salmonella typhimurium, 1650 nM. Moreover, the LD0 in the test on Mus musculus [2] came out at 15 mg/kg. Besides, in the test on L1210, the IC50 was 310 nM.

On to `Cc1c2cc[n+](C)cc2c(C)c2c1[nH]c1ccccc12`, for which the K app in the test on Nucleic Acid was 230000 M⁻¹. Also, the ILS with Mus musculus [1] is reported as 22. The same compound displayed an LD0 with Mus musculus [2] of 12.5 mg/kg.

Regarding `Cc1c2cc[n+](C)cc2c(C)c2c1[nH]c1ccc(O)cc12` [ELLIPTINIUM], in the test on Nucleic Acid, the K app was 1.3e+06 M⁻¹. Besides, the ILS in the test on Mus musculus [1] was 53. Besides, the EC50 in the test on Escherichia coli stood at 3550 nM. In addition, the LD0 in the test on Mus musculus [2] was determined as 5 mg/kg. In addition, the IC50 in the test on L1210 was 50 nM.

Consider `Cc1c2cc[n+](C)cc2c(C)c2c1[nH]c1ccc(O)c(/N=C(\CC(C)C)C(=O)O)c12`, for which the K app in the test on Nucleic Acid is 260000 M⁻¹. The ILS with Mus musculus [1] is reported as 35. Further, the EC50 in the test with Escherichia coli is 760 nM; in the test with Salmonella typhimurium, 2350 nM. For the same compound, the LD0 in the test on Mus musculus [2] is 10 mg/kg. Also, the IC50 in the test on L1210 is 280 nM.
